Results from ChEMBL document CHEMBL1799968, “Dimethyl-diphenyl-propanamide derivatives as nonsteroidal dissociated glucocorticoid receptor agonists” (J Med Chem, 2010).

Columns and labels:
Rattus norvegicus [1] = test: Toxicity in fasted Sprague-Dawley rat assessed as induction of TAT activity in liver homogenates at 7.5 to 30 mg/kg, po after 6 hrs; assay type: organism-based; parameters: dose 7.5-30 mg/kg, route oral; details: in vivo
Procedure, shortened: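 Male SD rats, fasted, single oral dose. Liver was biopsied 6 h postdose, snap frozen, homogenised in 150 mM KCl and centrifuged. Protein-normalised supernatants were assayed for TAT activity, read as OD at 340 nm. Values are given as % of TAT activity in prednisolone-treated (30 mg/kg) rats.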

Rattus norvegicus [2] = test: Antiinflammatory activity against carrageenan-induced paw edema Sprague-Dawley rat model assessed as inhibition of hind paw swelling at 30 mg/kg, po measured after 5 hrs post carrageenan challenge; assay type: functional; details: Rattus norvegicus, Sprague-Dawley, po, 5 h
Procedure, shortened: (§1)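 Male SD rats, fasted overnight plus up to 6 h more. Baseline hind paw volume taken by water plethysmometer. A single oral dose was given in a biologically acceptable medium. 2 h later, under anaesthesia, 1% carrageenan in PBS was injected subcutaneously into both hind paws. Volume was read 3 h post challenge, and swelling was taken as post-challenge minus baseline.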

Rattus norvegicus [3] = test: Serum concentration in fasted Sprague-Dawley rat at 15 mg/kg, po after 6 hrs; details: in vivo
Rattus norvegicus [4] = test: Serum concentration in fasted Sprague-Dawley rat at 7.5 mg/kg, po after 6 hrs; details: in vivo
Rattus norvegicus [5] = test: Toxicity in carrageenan-induced paw edema Sprague-Dawley rat model assessed as increase in blood glucose level at 30 mg/kg, po measured […] by glucometer; assay type: organism-based; parameters: dose 30 mg/kg, route oral; details: in vivo
Procedure, shortened: (§2)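 Carrageenan paw edema rats (male SD, fasted, single oral dose, carrageenan 2 h postdose). Blood glucose was read by glucometer on tail-nick samples, at baseline and 5 h after dosing.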

Rattus norvegicus [6] = test: Serum concentration in fasted Sprague-Dawley rat at 30 mg/kg, po after 6 hrs; details: in vivo
Rattus norvegicus [7] = test: Antiinflammatory activity in po dosed carrageenan-induced paw edema Sprague-Dawley rat model assessed as inhibition of hind paw swelling after 5 hrs post carrageenan challenge; assay type: functional; procedure, shortened: as §1
Rattus norvegicus [8] = test: Toxicity in carrageenan-induced paw edema Sprague-Dawley rat model assessed as increase in blood glucose level at 100 mg/kg, po measured […] by glucometer; assay type: organism-based; parameters: dose 100 mg/kg, route oral; details: in vivo; procedure, shortened: as §2
Rattus norvegicus [9] = test: Antiinflammatory activity against carrageenan-induced paw edema Sprague-Dawley rat model assessed as inhibition of hind paw swelling at 100 mg/kg, po measured after 5 hrs post carrageenan challenge; assay type: functional; procedure, shortened: as §1
Rattus norvegicus [10] = test: Antiinflammatory activity against carrageenan-induced paw edema Sprague-Dawley rat model assessed as inhibition of hind paw swelling at 50 mg/kg administered as po single dose after 5 hrs post carrageenan challenge; assay type: functional; procedure, shortened: as §1
Rattus norvegicus [11] = test: Toxicity in carrageenan-induced paw edema Sprague-Dawley rat model assessed as increase in blood glucose level at 50 mg/kg, po measured […] by glucometer; assay type: organism-based; parameters: dose 50 mg/kg, route oral; details: in vivo; procedure, shortened: as §2

Row | Compound | Activity (Rattus norvegicus [1]) | inhibition in vivo at 30 mg/kg (Rattus norvegicus [2]) [%] | serum concentration (Rattus norvegicus [3]) [nM] | serum concentration (Rattus norvegicus [4]) [nM] | Activity (Rattus norvegicus [5]) [%] | serum concentration (Rattus norvegicus [6]) [nM] | Activity (Rattus norvegicus [7]) | ED50 (Rattus norvegicus [7]) [mg/kg] | Activity (Rattus norvegicus [8]) | inhibition in vivo at 100 mg/kg (Rattus norvegicus [9]) [%] | inhibition in vivo at 50 mg/kg (Rattus norvegicus [10]) [%] | Activity (Rattus norvegicus [11]) [%]
1 | CC(C)(C(=O)Nc1nncs1)[C@H]1c2ccccc2Oc2cc(O)ccc21 | Non-toxic | 56 | 157 | 59 | < 1 | 311 | Dose-dependent effect | 44 |  |  |  | 
2 | CC(C)(C(=O)Nc1nccs1)[C@@H](c1ccccc1)c1ccc(O)cc1 |  |  |  |  |  |  |  |  | Non-toxic | 46 |  | 
3 | CC(C)(C(=O)Nc1nccs1)[C@@H](c1ccccc1)c1ccc(O)c(F)c1 |  |  |  |  |  |  | Dose-dependent effect | 45 |  |  | 61 | < 1
